Source: PubChem
Many of the other results were omitted from the sample, so hits are more common in it than they were.
INS promoter act = TRM-6 insulin promoter activation | activation, % at 2 µM | TRM-6 cells (human fetal islet line), insulin promoter eGFP reporter, imaging; plate-scaled: unstimulated 0, stimulated control 100 | 130,000 compounds, 0.81% hits;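 active means activation at 2 µM above a set limit, confirmed on inspection of the cell images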;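 further: share of cells whose green reporter signal exceeds an intensity cutoff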
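Assay system: TRM-6 insulin promoter–eGFP reporter cells / Input: 1,000 cells per well / Medium: Low-glucose (5.5 mM) medium with tamoxifen / Also added: tamoxifen inducer, 0.75 µM, in seeding medium / Timing: overnight tamoxifen, then two-day compound incubation at 37 °C / Signal: automated fluorescence imaging of paraformaldehyde-fixed, Hoechst-counterstained cells, green channel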
The depositor's hits bear a star; [ ] = another dose, or the depositor's remark.

SMILES	INS promoter act
COc1ccc(-c2ccc(/C=N/NC(=O)c3cccnc3)o2)c([N+](=O)[O-])c1	116
CC(=O)OC(COc1cccc(C)c1)Cn1cnc2ccccc21 (configuration not stated)	407*
CN(C(=O)CSc1ncc(C(F)(F)F)cc1Cl)c1c(N)n(Cc2ccccc2)c(=O)[nH]c1=O	0
O=C(Cc1ccc(-n2c(=O)c3ccccc3n(Cc3ccc(F)cc3)c2=O)cc1)NCC1CCCO1 (configuration not stated)	-7
CCN1/C(=C/C=C/c2oc3ccc(-c4ccccc4)cc3[n+]2CC)Oc2ccc(-c3ccccc3)cc21	809*[fluoresces]
COCCN1CCN(c2cc(-c3ccccc3)nc3cc(-c4cccc(F)c4)nn23)CC1	-7
CCN1CCc2c(sc(NC(=O)Nc3ccc(Cl)c(Cl)c3)c2C(N)=O)C1	208*
Cc1cc(C)c(NC(=O)C2CCCN2C(=O)NC2CCCCC2)c(C)c1 (configuration not stated)	10
CCOC(=O)c1cccc(NC(=O)CSc2nnc(CNc3ccc(C)cc3)n2CC)c1	0
COC(=O)c1cnn(-c2ccc(C)c(C)c2)c1-n1cccc1	-10
O=C(NCCc1ccccc1)c1oc2ccccc2c1COc1ccccc1	80*
Cc1cc(NC(=O)c2ccccc2NS(=O)(=O)c2c(C)c(C)cc(C)c2C)no1	4
CCn1c(SCC(=O)Nc2ccccc2)nnc1-c1ccc(S(=O)(=O)N2CCOCC2)cc1	-3
Cc1ccc(CS(=O)(=O)CCC(=O)NCc2cccs2)cc1	3
Cc1cccc(OCC(=O)N/N=C/c2cc([N+](=O)[O-])ccc2N2CCOCC2)c1	0
O=C(O)Cn1nc(-c2ccc(F)cc2)oc1=O	0
O=C(/C=C/c1cccc([N+](=O)[O-])c1)NCC1CCCO1 (configuration not stated)	0
COc1ccc(C2Nc3ccccc3C(=O)N2Cc2ccccc2)cc1CSc1ccccn1 (configuration not stated)	7
CCC(CC)C(=O)Nc1cccc(C(=O)Nc2nccs2)c1	76*
CCOCCCn1c(=S)[nH]c2ncccc2c1=O	-100
CCN(CC)c1ccc(C2NC(=O)NC(C)=C2C(=O)Nc2ccccc2)cc1 (configuration not stated)	109
CC(C)(C)NC(=O)/C(=C/c1ccccc1F)NC(=O)c1ccc([N+](=O)[O-])cc1	0
Cc1noc(C)c1CSc1ccc2ccccc2n1	105*
CC1CC(C)CN(S(=O)(=O)c2ccc(C(=O)N(c3ccccn3)C3CCCCC3)cc2)C1 (configuration not stated)	9
O=c1cc(O)nc(SCc2ccccc2)n1-c1ccc(F)cc1	0
SMILES	INS promoter act
Cc1c(N(C(=O)CNC(=O)c2ccccc2)C2(C(=O)NC3CCCCC3)CCCCC2)c(=O)n(-c2ccccc2)n1C	147
CCn1c(SCC(=O)NCCOC)nc2sc3c(c2c1=O)CCCC3	0
CCOC(=O)C1CCCN(C(=S)Nc2ccc(OC)cc2)C1 (configuration not stated)	0
COc1ccc(C(NC(=O)C(C)(C)C)NC(=O)C(C)(C)C)cc1	95*
Cc1cc2cc(CCNC(=O)C(=O)c3c[nH]c4ccccc34)c(=O)[nH]c2cc1C	0
COC(=O)c1ccc(CNC(=O)c2coc3ccccc3c2=O)cc1	7
CN(C)C(=O)Cn1c(SCC(=O)NC2CCCCC2)nc2ccccc21	-5
Cc1ccc(NC(=O)Cn2nnc(-c3ccccc3-n3cnnn3)n2)c(C)c1	129
O=S(=O)(NCc1ccco1)N1CCOCC1	494*
c1ccc(-c2cc(-c3ccccc3)n3ncnc3n2)cc1	-69
CCOC(=O)C1=C(CC)NC2=C(C(=O)CCC2)C1c1ccc(OC)c(OC)c1 (configuration not stated)	179
CCCCc1ccc(C2C(C#N)=C(N)SC(N)=C2C#N)s1	275*
CCOC(=O)c1ccc(NC(=O)C(=O)NCc2ccc(/C=C(/C#N)C(=O)NCCOC)o2)cc1	-7
N#Cc1sc2nc(-c3cccs3)cc(-c3ccccc3)c2c1N	0
CCC(NC(=O)c1ccc([N+](=O)[O-])cc1[N+](=O)[O-])c1ccccc1 (configuration not stated)	80*
CCNc1nc(Oc2ccc(=O)[nH]n2)nc(N2CCOCC2)n1	-75
O=C(Nc1ccccc1)N1C2CCC1CC(O)(c1cccnc1)C2 (configuration not stated)	-2
Clc1ccc(-c2nnc(-c3ccccc3)o2)c(Cl)c1	115
N/C(=N\OC(=O)CCCOc1ccccc1)c1ccncc1	10
O=C(N/N=C/c1cccnc1)c1ccccc1OCc1ccc(Cl)cc1	-4
CCOCCCNC(=O)CSc1nc2nc(C)c(Cc3ccccc3)c(C)n2n1	133
Cc1ccc(CNC(=O)C2CC2c2ccccc2)cc1 (configuration not stated)	7
CCc1ccc(C(C(=O)NC(C)(C)CC)N(Cc2ccco2)C(=O)Cn2nnc3ccccc32)cc1 (configuration not stated)	360
O=C(Nc1ccc([N+](=O)[O-])cc1Br)c1cccnc1	0
Cc1c(NC(N)=O)c(=O)n(-c2ccccc2)n1C	248*
SMILES	INS promoter act
CCOC(=O)C1CCCN(CCC(=O)Nc2ccc(C)cc2)C1 (configuration not stated)	528*
O=C(c1ccccc1)c1c2c(cc3sc4ccccc4[n+]13)-c1cccc3cccc-2c13	233*
O=C1C=C(NC2CCCC2)CC(c2ccccc2)C1 (configuration not stated)	-8
Cc1ccc(/C=C/C(=O)c2ccc(C)cc2)cc1	367
O=Cc1cn(CC(=O)N2CCOCC2)c2ccccc12	411*
CCc1nnc(NC(=O)c2ccc3c(c2)C(=O)N(C(C)(C)C)C3=O)s1	-5
C[C@H](NC(=O)c1ccccc1Cl)C(=O)NCc1cccs1	-7
CCOP(=O)(C1=C(O)C(=O)C(C(C)(C)C)=CC1=O)c1ccccc1 (configuration not stated)	-67
C=C(C)CSc1nc2ccccc2c(=O)n1-c1c(C)n(C)n(-c2ccccc2)c1=O	7
CC(C)NC(=O)c1ccc(COCC(F)(F)C(F)F)cc1	80*
O=C(Cn1cccc1C(=O)c1ccccc1)NCc1cccc(Cl)c1	387*
CC(=O)Nc1nc(CCN2C(=O)c3ccccc3C2=O)cs1	8
COc1ccc(N2CCC(CNS(=O)(=O)c3cccc(C(F)(F)F)c3)C2)cc1 (configuration not stated)	-7
CCOC(=O)C(Cc1ccccc1)NC(C)=O (configuration not stated)	387
NC(=O)COc1ccc(NC(=O)OCc2ccccc2)cc1	0
CCOc1ccccc1C(=O)Nc1nnc(CC)s1	-71
COc1ccc(CCN(C)C(=O)CCc2nnc(-c3ccccc3)o2)cc1OC	5
CC(C)NC(=O)Cn1c(SCC(=O)c2ccc(F)cc2)nc2ccccc21	224
CCOC(=O)c1cnn(-c2nc(OC)cc(OC)n2)c1C(F)(F)F	0
COc1cc2c(cc1NC(=O)COc1ccccc1OC)oc1ccccc12	3
O=C(NC1CCCCC1)C(c1ccco1)N(Cc1cccnc1)C(=O)C1COc2ccccc2O1 (configuration not stated)	7
CCOC(=O)C(CC)Sc1ncnc2nc[nH]c12 (configuration not stated)	-3
COC(=O)C(CCSC)NC(=O)c1cc2c(n(-c3ccccc3)c1=O)CC(C)(C)CC2=O (configuration not stated)	8
Cn1c(Cc2c[nH]c3ccccc23)n[nH]c1=S	-4
